Measurements collected from several papers.
Lines come from different studies, so protocols differ.
Target: Mitogen-activated protein kinase 11 (MAPK11, Homo sapiens, UniProt Q15759)

SMILES | effect on | mode | technique | tested at | measurement | value
CC(C)(C)c1nc(-c2cccc(NS(=O)(=O)c3c(F)cccc3F)c2F)c(-c2ccnc(N)n2)s1 | enzyme activity | inhibitor | radiometric | 1 µM | remaining activity | 104%
CNC(=O)c1cc(Oc2ccc(NC(=O)Nc3ccc(Cl)c(C(F)(F)F)c3)cc2)ccn1 | cell-free assay |  |  | 0.5 µM | remaining signal | 46.9%
CNCc1ccc(-c2cc(-c3nc(-c4ccc(S(=O)(=O)C(C)C)cc4)cnc3N)on2)cc1 | enzyme activity | inhibitor |  | 0.4 µM | inhibition | 2%
O=C1NC(=O)c2cc(Nc3ccc(F)cc3)c(Nc3ccc(F)cc3)cc21 | cell-free assay |  |  | 0.5 µM | remaining signal | 94.6%
c1ccc(CNc2nc(N3CCOc4ccccc43)nc3c2CCCC3)cc1 | target engagement in cells | inhibitor | chemoproteomics | 20 mM | inhibition | -9.7%
Cc1sc(C(=O)NC2COC2)cc1-n1cc(NC(=O)Nc2c(F)cccc2Cl)cn1 | enzyme activity | inhibitor |  | 10 µM | remaining activity | 94.3%
CC/C(=N\NC(=O)NCc1cccc(O)c1)c1ccc(O)c(C)c1O | enzyme activity | inhibitor |  | 0.1 µM | inhibition | 0.5%
Cn1c2c(c3ccc(Cl)c(Cl)c31)C(C#N)C1(CCN(C(=O)OC(C)(C)C)CC1)NC2=O (racemic) | thermal stability |  | DSF | 10 µM | ΔTm | -0.8 °C
Oc1cccc(-c2nc(N3CCOCC3)c3oc4ncccc4c3n2)c1 | enzyme activity | inhibitor |  | 10 µM | remaining activity | 100%
Cc1ccc(Nc2nccc(N(C)c3ccc4c(C)n(C)nc4c3)n2)cc1S(N)(=O)=O | enzyme activity | inhibitor |  | 10 µM | inhibition | 64%
O=C(NS(=O)(=O)c1ccc(NCC2CCOCC2)c([N+](=O)[O-])c1)c1ccc(N2CCN(Cc3ccc(C(F)(F)F)cc3-c3ccc(Cl)cc3)CC2)cc1Oc1cnc2[nH]ccc2c1 | cell-free assay |  | competition with immobilised ligand | 1 µM | remaining binding | 78%
O=C(CSc1nc2nccnc2c(=O)n1CCc1ccccc1)Nc1nccs1 | enzyme activity | inhibitor |  | 10 µM | inhibition | 5%
O=C1NC(c2ccccn2)Sc2ccccc21 (stereo not drawn) | cell-free assay |  | competition with immobilised ligand | 1 µM | remaining binding | 100%
Cc1ccc(NC(=O)c2ccc(C)c(C(F)(F)F)c2)cc1C#Cc1nn(C2CCC(O)CC2)c2ncnc(N)c12 (stereo not drawn) | cell-free assay |  |  | 10 µM | remaining signal | -2%
CCCCNc1ncc2c(-c3ccc(F)cc3)nn(C[C@H]3CC[C@H](N)CC3)c2n1 | target engagement in cells | inhibitor | chemoproteomics | 20 mM | inhibition | 36.9%
CCN(CC)CCNC(=O)c1c(C)[nH]c(/C=C2\C(=O)Nc3ccc(F)cc32)c1C | enzyme activity | inhibitor |  | 0.3 µM | inhibition | -5%
NS(=O)(=O)c1cc(NC(=O)Cc2ccccc2)ccc1Oc1cccc(Cl)c1 | cell-free assay |  | competition with immobilised ligand | 1 µM | remaining binding | 100%
Nc1nc(NC2CCCCC2)sc1C(=O)c1ccccc1 | enzyme activity | inhibitor |  | 10 µM | remaining activity | 22%
Cn1c2c(c3ccc(Cl)c(Cl)c31)C(C#N)C1(CCNCC1)NC2=O (racemic) | thermal stability |  | DSF | 10 µM | ΔTm | 0.2 °C
FC(F)c1nc2ccccc2n1-c1nc(N2CCOCC2)nc(N2CCOCC2)n1 | enzyme activity | inhibitor |  | 10 µM | remaining activity | 95%

SMILES | effect on | mode | technique | tested at | measurement | value
Cc1ccc(C(=O)Nc2ccc(CN3CCN(C)CC3)c(C(F)(F)F)c2)cc1C#Cc1cnc2cccnn12 | enzyme activity | inhibitor |  | 23.5 nM | remaining activity | 63%
COc1cc(Nc2cnc(C#N)c(O[C@H](C)CN(C)C)n2)ncc1-c1cnn(C)c1 | enzyme activity | inhibitor | radiometric | 10 µM | remaining activity | 92%
CNCc1ccccc1-c1csc([C@H](C)Nc2nc(C)nc3cc(OC)c(OC)cc23)c1 | cell-free assay |  | competition with immobilised ligand | 1 µM | remaining binding | 100%
CCN1CCC2(CC1)NC(=O)c1c(c3ccc(Cl)c(Cl)c3n1C)C2C#N (racemic) | thermal stability |  | DSF | 10 µM | ΔTm | -0.3 °C
Cc1cnc(NC2CCOCC2)nc1-n1cnc(C(=O)NC(CN)c2cc(F)cc(Cl)c2)c1 (stereo not drawn) | enzyme activity | inhibitor | radiometric | 1 µM | remaining activity | 78%
CN(c1ncccc1CNc1nc(Nc2ccc3c(c2)CC(=O)N3)ncc1C(F)(F)F)S(C)(=O)=O | enzyme activity | inhibitor |  | 1 µM | inhibition | 7.8%
Cn1nc(C(=O)NCc2ccc(C(=O)O)cc2)cc1-c1ccc2[nH]ccc2c1 | cell-free assay |  | competition with immobilised ligand | 0.1 µM | remaining binding | 86%
CN1CC(Oc2cnc(C#N)cc2-c2ccn3nc(NC(=O)C4CC4)cc3c2)C1 | enzyme activity | inhibitor |  | 1 µM | inhibition | 10%
C[S+]([O-])c1ccc(-c2nc(-c3ccncc3)c(-c3ccc(F)cc3)[nH]2)cc1 (stereo not drawn) | cell-free assay |  |  | 0.5 µM | remaining signal | 68.9%
COc1cc2ncnc(Nc3ccc(Oc4ccccc4)c(C)c3C)c2cc1OC | enzyme activity | inhibitor |  | 1 µM | inhibition | 6%
O=C(Nc1cnn(-c2csc(C(=O)NC3COC3)c2)c1)Nc1c(F)cccc1Cl | enzyme activity | inhibitor |  | 5 µM | remaining activity | 91.7%
N#CC1c2c([nH]c3c(Cl)c(Cl)ccc23)C(=O)NC12CCCCC2 (racemic) | thermal stability |  | DSF | 10 µM | ΔTm | -0.1 °C
Nc1nc(Nc2ccccc2)sc1C(=O)c1c(F)cccc1F | enzyme activity | inhibitor |  | 10 µM | remaining activity | 12%
CN1CCC2(CC1)NC(=O)c1c(c3ccc(Cl)c(Cl)c3n1C)C2C#N (racemic) | thermal stability |  | DSF | 10 µM | ΔTm | 0.4 °C
O=C(NCCCC1CCCCC1)c1ccc(CNC(=O)c2cnn(-c3ccccc3)c2C(F)(F)F)cc1 | cell-free assay |  | competition with immobilised ligand | 0.1 µM | remaining binding | 100%
Cn1c2c(Cl)c(Cl)ccc2c2cc(N)[nH]c(=O)c21 | thermal stability |  | DSF | 10 µM | ΔTm | 1.8 °C
Nc1cnc(N2CCc3cc(S(=O)(=O)Nc4c(F)cc(Cl)cc4F)cc(N4CCCC4=O)c32)nc1 | cell-free assay |  | competition with immobilised ligand | 1 µM | remaining binding | 100%
Cn1c2c(c3ccc(Cl)c(Cl)c31)C(C#N)C1(CCCCC1)NC2=O (racemic) | thermal stability |  | DSF | 10 µM | ΔTm | 0.1 °C
CC(C)(O)c1cncc(-c2nc3ccc(F)cc3n2C2CC2)c1 | cell-free assay |  | competition with immobilised ligand | 1 µM | remaining binding | 100%
